Screens from PubChem BioAssay.
EBNA-1 inhibitor = blocks EBNA-1 binding to DNA | inhibition, % at 14.8 µM | EBNA-1 DNA binding, fluorescence polarization | 0.34% of 300,000 active | AID 1950; in the data active = inhibition above about 28%
ZTA DNA inh = counter-screen for EBNA-1 inhibitors: inhibitors of Epstein-Barr virus ZTA. ZTA-DNA binding, fluorescence polarization. inhibition, % at 11 µM. 0.15% of 320,000 active; in the data active = inhibition above about 33%
Target sequence (P03206 whole entry, looked up): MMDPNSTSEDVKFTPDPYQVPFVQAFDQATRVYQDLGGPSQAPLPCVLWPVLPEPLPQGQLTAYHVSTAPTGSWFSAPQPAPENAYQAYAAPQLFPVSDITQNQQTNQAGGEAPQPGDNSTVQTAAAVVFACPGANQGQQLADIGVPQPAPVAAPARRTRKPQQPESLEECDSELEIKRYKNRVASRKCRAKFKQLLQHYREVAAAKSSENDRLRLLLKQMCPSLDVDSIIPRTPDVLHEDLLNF
HNF4A DNA FP = change in binding of human HNF4 alpha to DNA | 0.3% of 360,000 active | P41235 | HNF4a-FITC DNA binding, fluorescence polarization, 1 h | activity change, % at 10 µM; in the data active = activity change above about 30%, passing the limit was not always enough
LANA-H2B inh = blocks KSHV LANA binding to histone H2A/H2B | cell-free LANA-H2A/H2B peptide, fluorescence polarization | AID 2629 | Q9QR71 | inhibition, % (test concentration not listed) | 0.6% of 320,000 active; in the data active = inhibition mostly above about 10%, no sharp cut-off; inactive = mostly below about 6.7%
CSN inh = blocks human CSN-mediated cullin deneddylation; Q92905; Purified CSN, SCF-Nedd8-OG deneddylation, fluorescence polarization; inhibition, % at 12.5 µM; 0.38% of 360,000 active; AID 651999;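 active = pattern-corrected inhibition above about 35%, with an unprinted fluorescence ratio check between 0.5 and 1.5, limit read from the data, passing the limit was not always enough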
Target sequence (Q92905 whole entry, looked up, one chain of several): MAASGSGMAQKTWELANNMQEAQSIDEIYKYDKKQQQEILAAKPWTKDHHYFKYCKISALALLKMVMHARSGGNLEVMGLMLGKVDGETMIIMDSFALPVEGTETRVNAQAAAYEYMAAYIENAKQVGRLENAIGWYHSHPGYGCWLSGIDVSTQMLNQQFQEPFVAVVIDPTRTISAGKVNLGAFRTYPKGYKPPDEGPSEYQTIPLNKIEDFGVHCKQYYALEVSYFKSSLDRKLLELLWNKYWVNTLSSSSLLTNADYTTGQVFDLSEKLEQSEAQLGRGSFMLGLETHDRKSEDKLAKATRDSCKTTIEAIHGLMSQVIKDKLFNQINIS
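Detection – fluorescence polarization · System – HEK293T-derived human Csn5 enzyme · Controls – substrate-only high control, full reaction low control · Timing – 90 min, room temperature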
A1 inh = inhibitors of the anti-apoptotic protein A1, read as caspase activation. AID 2462. caspase activation, % (concentration not given with the values). 0.066% of 330,000 active. MEF A1-2A-BIM cells, Caspase-Glo 3/7 luminescence, 3 h; percent of clofoctol response, vehicle zero;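 active = over half of replicate activation scores above 10%, or exactly half above 10 with the replicate mean above 10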
ZTA inh confirm = confirmation of Epstein-Barr virus ZTA DNA binding inhibitors | shares compounds with ZTA DNA inh | inhibition, % at 11.1 µM | 30% of 320 active | Zta-ZRE DNA binding, fluorescence polarization;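 active = mean inhibition across triplicate runs above the hit threshold derived for the original primary screen, cut at about 33% in these data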
EBNA-1 counter = blocks EBNA-1 DNA binding in ZTA counter-screen; shares compounds with ZTA DNA inh; fluorescence polarization; inhibition, % at 14.8 µM; 320 tested, under 10 active; AID 2362; call rule not given here
A number is an active result; ! = not active in a repeat. An excerpt weighted towards active compounds, which were near 1.5% of everything screened.

For COc1cc(O)c2c(c1)OC(c1ccc(O)cc1)CC2=O (stereo not drawn) the results were EBNA-1 inhibitor inactive, ZTA DNA inh 34, HNF4A DNA FP inactive, LANA-H2B inh inactive, CSN inh inactive, A1 inh inactive, ZTA inh confirm inactive and EBNA-1 counter inactive.
For Cc1ccc2sc(NC(=O)CSc3nc(C)cc(C)c3C#N)nc2c1 the results were EBNA-1 inhibitor inactive, ZTA DNA inh 38, HNF4A DNA FP inactive, LANA-H2B inh inactive, CSN inh inactive, A1 inh inactive, ZTA inh confirm inactive and EBNA-1 counter inactive.
Screening NS(=O)(=O)c1ccc(CCNC(=O)c2cc(-c3ccc(Br)cc3)nc3ccccc23)cc1 returned EBNA-1 inhibitor inactive, ZTA DNA inh inactive, HNF4A DNA FP inactive, LANA-H2B inh inactive, CSN inh inactive and A1 inh inactive.
COCC(C)n1c(SCC(=O)NC(=O)NCc2ccccc2)nc2ccccc2c1=O (stereo not drawn) was read as HNF4A DNA FP inactive, LANA-H2B inh inactive, CSN inh inactive and A1 inh inactive.
`O=C(Nc1ccccc1Oc1ccsc1C(=O)O)c1ccccc1` gave EBNA-1 inhibitor inactive, ZTA DNA inh inactive, HNF4A DNA FP inactive, LANA-H2B inh inactive, CSN inh inactive and A1 inh inactive.
Screening COc1ccc(S(=O)(=O)NNC(=O)Nc2ccc(F)cc2)cc1 returned EBNA-1 inhibitor inactive, ZTA DNA inh inactive, HNF4A DNA FP inactive, LANA-H2B inh inactive, CSN inh inactive and A1 inh inactive.
For Cc1ccc(-n2[nH]c(C)c(C=Nc3ccc4[nH]c(=O)[nH]c4c3)c2=O)cc1C the results were EBNA-1 inhibitor inactive, ZTA DNA inh 52, HNF4A DNA FP inactive, LANA-H2B inh inactive, CSN inh inactive, A1 inh inactive, ZTA inh confirm inactive and EBNA-1 counter inactive.
Screening CCN(CC)CCn1c(SCC(=O)Nc2ccc(F)cc2)nc2c(sc3ccccc32)c1=O returned EBNA-1 inhibitor inactive, ZTA DNA inh 38, LANA-H2B inh inactive, A1 inh inactive, ZTA inh confirm inactive and EBNA-1 counter inactive.
O=C(Nc1ccccc1Sc1ccccc1)c1ccccc1F was read as EBNA-1 inhibitor inactive, ZTA DNA inh 37, HNF4A DNA FP inactive, LANA-H2B inh inactive, CSN inh inactive, A1 inh inactive, ZTA inh confirm inactive and EBNA-1 counter inactive.
Cc1ccccc1Cn1c(C)c(C(=O)NCCC#N)sc1=O was read as HNF4A DNA FP inactive and CSN inh inactive.
For OC(Cn1cnnc1)c1ccccc1 (stereo not drawn) the results were EBNA-1 inhibitor inactive, ZTA DNA inh 53, HNF4A DNA FP inactive, LANA-H2B inh inactive, CSN inh inactive, A1 inh inactive, ZTA inh confirm inactive and EBNA-1 counter inactive.
`CCOC(=O)C1=C(c2ccccc2)NC(=O)NC1c1ccc(N(C)C)cc1` (stereo not drawn) gave EBNA-1 inhibitor inactive, ZTA DNA inh inactive, HNF4A DNA FP inactive, LANA-H2B inh inactive, CSN inh inactive and A1 inh inactive.
For O=C(Nc1cccc(C(=O)N2CCCCCC2)c1)c1ccco1 the results were EBNA-1 inhibitor inactive, ZTA DNA inh 40, HNF4A DNA FP inactive, LANA-H2B inh inactive, CSN inh inactive, A1 inh inactive, ZTA inh confirm inactive and EBNA-1 counter inactive.
Screening CC(=O)Nc1ccc(S(=O)(=O)NCC(=O)OCC(=O)NCCc2ccccc2)cc1 returned HNF4A DNA FP inactive and CSN inh inactive.
Cc1cc(C)c(S(=O)(=O)N(C)CC(=O)N2CCCC2)c(C)c1 was read as HNF4A DNA FP inactive and CSN inh inactive.
`COc1cc(OC)cc(-c2c(C#Cc3ccsc3)c3cc(-c4ccc(C(N)=O)cc4)ccc3n2C)c1` gave ZTA DNA inh 40, HNF4A DNA FP inactive, LANA-H2B inh inactive, CSN inh inactive, A1 inh inactive, ZTA inh confirm inactive and EBNA-1 counter inactive.
Screening CCCC(C(=O)Nc1cccc(S(=O)(=O)N2CCCC2)c1)c1ccccc1 (stereo not drawn) returned EBNA-1 inhibitor inactive, ZTA DNA inh inactive, HNF4A DNA FP inactive, LANA-H2B inh inactive, CSN inh inactive and A1 inh inactive.
`CC1CCN(C(=O)COC(=O)CSc2ccc(C(N)=O)cc2[N+](=O)[O-])CC1` gave EBNA-1 inhibitor inactive, ZTA DNA inh inactive, HNF4A DNA FP inactive, LANA-H2B inh inactive, CSN inh inactive and A1 inh inactive.
Cc1ccnc(NC(=O)Cn2c(=O)oc3ccccc32)c1 was read as EBNA-1 inhibitor inactive, ZTA DNA inh inactive, HNF4A DNA FP inactive, LANA-H2B inh inactive, CSN inh inactive and A1 inh inactive.
Screening COc1ccccc1N(C)S(=O)(=O)c1ccc(C(=O)Nc2cc(OC)c(OC)c(OC)c2)cc1 returned HNF4A DNA FP inactive and CSN inh inactive.
`COc1ccc(/C=N/n2cnc3c([nH]c4ccc(Br)cc43)c2=O)cc1CN1CCOCC1` gave EBNA-1 inhibitor inactive, ZTA DNA inh inactive, LANA-H2B inh inactive and A1 inh inactive.
`Cc1ccc(NC(=O)CSCC#N)cc1` gave EBNA-1 inhibitor inactive, ZTA DNA inh 34, HNF4A DNA FP inactive, LANA-H2B inh inactive, CSN inh inactive, A1 inh inactive, ZTA inh confirm inactive and EBNA-1 counter inactive.
Screening CCOC(=O)[C@@H]1[C@H]2COc3ccc(Br)cc3[C@@H]2N2C(=O)N(c3cccc(F)c3)C(=O)[C@]12C returned EBNA-1 inhibitor inactive, ZTA DNA inh inactive, HNF4A DNA FP inactive, LANA-H2B inh inactive, CSN inh inactive and A1 inh inactive.
`CC(=O)NC(CCS(C)(=O)=O)C(=O)Nc1ccc(Cl)c(Cl)c1` (stereo not drawn) gave EBNA-1 inhibitor inactive, ZTA DNA inh 36, HNF4A DNA FP inactive, LANA-H2B inh inactive, CSN inh inactive, A1 inh inactive, ZTA inh confirm inactive and EBNA-1 counter inactive.
For CCCc1nc2ccc(C)cn2c1Cc1ccc(C)cc1 the results were HNF4A DNA FP inactive and CSN inh inactive.
For Cc1ccc(S(=O)(=O)N(C)c2ccccc2C(=O)N2CCCC2)cc1 the results were EBNA-1 inhibitor inactive, ZTA DNA inh 155, HNF4A DNA FP inactive, LANA-H2B inh inactive, CSN inh inactive, A1 inh inactive, ZTA inh confirm inactive and EBNA-1 counter inactive.
